Measurements from different studies.
Lines come from different studies, so protocols differ.
Target: Myosin light chain kinase (MYLK3, Homo sapiens, UniProt Q32MK0)
Sequence (Q32MK0 1-819, as in one of the studies): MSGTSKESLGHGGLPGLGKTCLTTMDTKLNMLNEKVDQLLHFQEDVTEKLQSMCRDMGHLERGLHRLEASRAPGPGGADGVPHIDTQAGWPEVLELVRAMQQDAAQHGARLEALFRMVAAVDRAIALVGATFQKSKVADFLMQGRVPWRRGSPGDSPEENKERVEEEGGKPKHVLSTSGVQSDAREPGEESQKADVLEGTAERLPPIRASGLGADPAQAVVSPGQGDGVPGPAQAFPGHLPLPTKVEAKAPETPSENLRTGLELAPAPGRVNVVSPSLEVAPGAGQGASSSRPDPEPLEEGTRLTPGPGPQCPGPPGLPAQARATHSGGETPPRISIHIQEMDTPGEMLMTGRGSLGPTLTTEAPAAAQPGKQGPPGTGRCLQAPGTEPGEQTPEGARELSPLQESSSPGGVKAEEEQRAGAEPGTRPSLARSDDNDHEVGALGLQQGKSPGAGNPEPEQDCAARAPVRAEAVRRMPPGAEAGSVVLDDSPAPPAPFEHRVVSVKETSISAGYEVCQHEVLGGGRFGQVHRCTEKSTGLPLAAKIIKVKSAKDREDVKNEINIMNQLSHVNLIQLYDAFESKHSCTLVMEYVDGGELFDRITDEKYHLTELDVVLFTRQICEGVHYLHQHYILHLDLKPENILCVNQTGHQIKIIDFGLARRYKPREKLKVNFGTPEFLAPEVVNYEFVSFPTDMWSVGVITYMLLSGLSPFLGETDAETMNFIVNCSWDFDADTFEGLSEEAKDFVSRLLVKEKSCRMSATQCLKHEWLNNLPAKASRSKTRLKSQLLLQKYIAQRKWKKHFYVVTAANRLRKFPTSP

F[C@@H]1CCN(c2nccc(-c3cnn4ncccc34)n2)C1  remaining binding (binding; 1 µM): 100%
Nc1ncnc2occ(-c3ccc(NC(=O)Nc4cc(C(F)(F)F)ccc4F)cc3)c12  remaining signal (cell-free assay, inhibitor; 20 µM): 0.15%
Cc1ccc(C(=O)Nc2ccc(CN3CCN(C)CC3)c(C(F)(F)F)c2)cc1C#Cc1cnc2cccnn12  remaining activity (enzyme activity, inhibitor; 23.5 nM): 99%
O=C1CCc2cc(Nc3cc(OC4CCOCC4)c([N+](=O)[O-])cc3Cl)ccc2N1  remaining binding (cell-free assay, competition with immobilised ligand; 1 µM): 100%
O=C(Nc1cnn(-c2csc(C(=O)NC3COC3)c2)c1)Nc1ccccc1Cl  remaining activity (enzyme activity, inhibitor; 5 µM): 95.1%
Cc1cnn2ncc(-c3ccnc(N(C)C)n3)c2c1  remaining binding (binding; 1 µM): 96%
CC(C)(C)c1nc2c(s1)c1nc(N)ncc1c1ccc(NS(=O)(=O)c3c(F)cccc3F)c(F)c12  remaining activity (enzyme activity, inhibitor, radiometric; 1 µM): 93%
CC(C)(O)[C@H]1CC[C@H](Nc2ccc3ncc(-c4cccc(C(F)(F)F)c4)n3n2)CC1  remaining activity (enzyme activity, inhibitor; 1 µM): 100%
CO[C@@H](C)c1c(Nc2ccc([C@@H](N(C)C(=O)C3CCS(=O)(=O)CC3)C(F)(F)F)cc2)cnc2cc(Cl)nn12  remaining binding (cell-free assay, competition with immobilised ligand; 1 µM): 87%
CC(C)(C)c1nc(-c2cccc(NS(=O)(=O)c3c(F)cccc3F)c2F)c(-c2ccnc(N)n2)s1  remaining activity (enzyme activity, inhibitor, radiometric; 1 µM): 100%
